Experimental data from ChEMBL document CHEMBL4513216, “Probing the Open Global Health Chemical Diversity Library for Multistage-Active Starting Points for Next-Generation Antimalarials” (ACS Infect Dis, 2020).

Experiment: Toxicity liver stage against HepG2, at 10uM
Assay type: cell-based
Parameters: test concentration 10 uM, cell line HepG2-A16-CD81EGFP
Details: human, HepG2-A16-CD81EGFP cells; read-out: INHIBITION
Procedure, shortened: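 Uninfected HepG2-A16-CD81EGFP cells, 3 × 10^3 per well, 1536-well, plated on prespotted compound at 10 μM final, parasite-free screening media added to match infected plates; puromycin 10 μM positive, DMSO 0.5% negative; run in parallel with 48 h PbLuc assay at 37 °C, 5% CO2; viability by CellTiter-Glo luminescence, normalized to controls.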

Compound	cytotoxicity at 10 µM
Cc1ccc(N2C(=O)N[C@@H]3CCN(C(=O)C4CC4)[C@@H]3C2=O)cc1	3.85%
Cc1occc(=O)c1OCc1noc(C(=O)NCC2CC2)n1	-2.51%
CCS(=O)(=O)N1CCN(CC(F)(F)F)CC1	-1.99%
COC1(CNC(=O)NCCOc2ccccc2)CCSC1 (stereo unspecified)	-0.572%
CCN1C(=O)CC[C@@H]2[C@H]1CCN2S(=O)(=O)c1cccs1	0.169%
CCOCC(=O)N1CCCC2(CCN(c3ccccc3)C2=O)C1 (stereo unspecified)	2.02%
CCCNC(=O)c1cc(-c2ccn(C(C)C)n2)n2ccccc12	1.92%
CN(C)CC(=O)N1Cc2cc(N(C)C)ccc2C1c1cnco1 (stereo unspecified)	-0.757%
Cc1noc(C2(NC(=O)c3cccnc3O)CCCCC2)n1	-9.83%
O=C(Cn1cc(-c2ccccc2)ncc1=O)Nc1nc(C2CC2)n[nH]1	6.2%
COCC1CN(C(=O)c2cccn2C)Cc2ncnn2C1 (stereo unspecified)	-8.97%
CCN(Cc1nonc1C)C(=O)c1cnccn1	-4.04%
O=C1CNc2ncnc(Nc3cnn(Cc4ccccc4F)c3)c2N1	2.27%
CCN(CC)C(=O)c1nnsc1-c1ccc(Cl)cc1	2.74%
Cc1nc(NCc2cccnc2)cc(C2COCCN2)n1 (stereo unspecified)	3.78%
Cc1cc(C(F)(F)F)nc(C2COCCN2S(C)(=O)=O)n1 (stereo unspecified)	-2.6%
Cn1ncc2ccc(C3CCCN(Cc4ccsc4)C3)nc21 (stereo unspecified)	8.61%
CCN(Cc1cscn1)CC1(C)Cc2c(N)nc(N)nc2O1 (stereo unspecified)	3.35%
c1cnc2[nH]c(C3CCCC3)c(CN3CCOCC3)c2c1	-1.06%
CC(C)C(=O)N1CCCC(c2cncc(Oc3cccnc3)n2)C1 (stereo unspecified)	-2.83%
CNC(=O)c1cccc(C2CNCCN2C(=O)c2ccn(C)n2)c1 (stereo unspecified)	-4.22%
Cc1ccc(C(=O)N2CCCC(c3[nH]ncc3S(C)(=O)=O)C2)s1 (stereo unspecified)	-10.6%
Cc1ccsc1C(=O)N1CCC(O)(CN2CCc3ccccc3C2)C1 (stereo unspecified)	0.803%

Compound	cytotoxicity at 10 µM
Cc1ccc(Oc2nccnc2C2CCN(C(=O)C(C)(C)N)CC2)cc1	-7.86%
CNc1cncc(C2CCCN2Cc2ccnc(N3CCCC3)n2)n1 (stereo unspecified)	-12.1%
Cc1nc(CCC(=O)NC2CCC2)cc(C2CCNCC2)n1	-5.15%
Cc1cn2c(n1)CCC(NC(=O)c1ccc(OCC3CC3)nc1)C2 (stereo unspecified)	-9.47%
O=C(CNc1nc(C(F)(F)F)cs1)N1CCc2sccc2C1	15.1%
CC1CN(CC(=O)NCCc2ccccc2)CCN1c1nccs1 (stereo unspecified)	-2.79%
Cc1ccc(S(=O)(=O)NCCc2nnc[nH]2)c2cccnc12	-5.93%
Cc1nc(CCCNC(=O)c2c(F)cc(F)cc2F)n[nH]1	-4.31%
CC(NC(=O)N1CCCC1)c1ccc(S(N)(=O)=O)cc1 (stereo unspecified)	-8.2%
CN(C)C(=O)COc1ccccc1CNC1CCc2ncnn2C1 (stereo unspecified)	5.38%
COCC(=O)NS(=O)(=O)c1ccc(F)c(F)c1	-6.49%
CS(=O)(=O)CCC(=O)NC(c1ccc(F)cc1)C(F)(F)F (stereo unspecified)	-4.44%
O=C(NC1CC1)C1CCN(Cn2nc(-c3ccccc3)oc2=O)CC1	15%
Cc1cnc(CNC2CCc3nc(C(C)C)nn3C2)cn1 (stereo unspecified)	4.93%
NC(=O)c1cc(NC(=O)N2CCOCC2)ccc1F	-48.8%
Cc1nc(C)c(C(C)NC(=O)NCCNc2cccc(F)c2C#N)s1 (stereo unspecified)	-1.37%
C=C(C)CN1CCC(c2n[nH]c(C3CC3)n2)CC1	-1.92%
Cc1ccccc1OCCN(C)Cc1noc(CC(C)C)n1	-6.99%
CCN(C(C)=O)C(c1ccc(Cl)cc1)c1ccccn1 (stereo unspecified)	-4.29%
O=C(CCn1cncn1)NC1(c2cccc(Br)c2)CCC1	-20.2%
O=C(CCc1cscn1)NS(=O)(=O)c1ccc2c(c1)CCC2	-24.5%
Cc1nn(C)c(C)c1C1COCCN1C(=O)Cc1cccc(F)c1 (stereo unspecified)	-11%
Cc1nc(C)n(CC2CCCN2CCCc2ccccc2)n1 (stereo unspecified)	-14.1%

Compound	cytotoxicity at 10 µM
CC(=O)N1CCC(n2nccc2-c2cnc(NCCO)nc2)CC1	-1%
Cc1ccc2[nH]c(CN3CC[C@@H](N4CCN(C)CC4)[C@H](O)C3)c(C)c2c1	-7.34%
COc1cc2c(cc1-c1nc3c(cnn3C(C)C3CC3)[nH]1)OCO2 (stereo unspecified)	4.82%
CN1C[C@@H](n2cnc(-c3ccccc3)c2-c2ccccn2)C[C@H]1C(=O)O	0.322%
CS(=O)(=O)CC1CCCN(c2ncnc3c2Cc2ccccc2OC3)C1 (stereo unspecified)	-7.41%
CN(C)C(=O)c1ccc(-c2cccc3c2CCNC3)cc1	-2.31%
CC(C)C1CN(c2cccc(C#N)n2)CCCN1CC1CC1 (stereo unspecified)	-6.55%
Cc1cc(-c2nn(C)c(Cl)c2CN2CC[C@@](O)(C3CCC3)[C@H](C)C2)no1	-7.23%
CCCN(Cc1ccccc1C)C(CC)CO (stereo unspecified)	-6.08%
O=C(C1CCOC1)N1CCC(OCc2ccccc2)CC1 (stereo unspecified)	3.15%
Cc1ccc(OC2(C(=O)O)CCN(C(=O)c3cccc(F)c3)CC2)cn1	2.91%
CN(Cc1ccncn1)C(=O)CCc1[nH]nc2c1CCCC2	3.11%
CN(C)C1CCCN(C(=O)CCc2csc(N)n2)CC1 (stereo unspecified)	1.48%
Fc1ccc2[nH]c(C3CCCN3CCCn3cccn3)nc2c1 (stereo unspecified)	0.154%
COCCN1CCCC(O)(CN2CCN(c3cc(C)ccn3)CC2)C1=O (stereo unspecified)	0.622%
Nc1nc(N2CCCC(COc3ccc(F)cc3)C2)c2nc[nH]c2n1 (stereo unspecified)	2.11%
CCN(CC)CCn1ccnc1-c1cccc(C#N)c1	-5%
CC(=O)N1CCC(N2CCN(Cc3ccc(C)o3)C(CCO)C2)CC1 (stereo unspecified)	-3.57%
Cc1ccc(-n2ncc3c2CCCC3N)cc1C (stereo unspecified)	-1.97%
Cc1noc(-c2ccc(N[C@H]3CCCCNC3=O)nc2)n1	0.913%
Cn1ncc2c(NC3CCC3)nc(-c3ccncc3)nc21	16.7%
CCN(CC1CCOCC1)C(=O)Cn1ccccc1=O	-19.9%
Cc1ccc(F)c(OC2(C(=O)O)CCN(C(=O)N3CCCC3)CC2)c1	-3.94%

Compound	cytotoxicity at 10 µM
Cc1nc[nH]c1CN(C)CC1CCCN(CCc2ccc(Cl)cc2)C1 (stereo unspecified)	-15.5%
Cn1c(Cn2cccn2)nnc1C1CCN(Cc2cccnc2N)CC1	-9.12%
CCCc1noc(CN(C)C(=O)C2COc3ccccc3C2)n1 (stereo unspecified)	-7.01%
O=C(c1cccs1)N1CCC(Cn2nc(-c3ccco3)ccc2=O)CC1	-2.21%
CCOc1cc(C)nc(N2CCN(C(=O)c3ccncc3)CC2)n1	3.12%
CCOc1cc(C)nc(N2CCN(C(=O)c3csnn3)CC2)n1	2.85%
Cc1cc(C(=O)N2CCCC(c3cc(C(F)(F)F)[nH]n3)C2)on1 (stereo unspecified)	10.5%
Clc1snnc1CN1CCCCC1Cn1cccn1 (stereo unspecified)	-14.8%
Cc1nc(C)n(CC2CCCN2CCCOc2ccc(C#N)cc2)n1 (stereo unspecified)	-8.33%
NC(=O)C1CCN(C(=O)CCCc2nnc(-c3ccccc3)o2)CC1	-13.2%
O=C(CCCc1nc(-c2ccccc2)no1)N1CCN(CCO)CC1	-3.54%
Cc1ncsc1C(=O)NC1CCN(CCCC#N)CC1	-14.7%
CCc1ccc(C(=O)N2CCC(Nc3ccc(C)nn3)CC2)o1	-11%
O=C(c1cnn(-c2ccccc2)n1)N1CCCC(n2cccn2)C1 (stereo unspecified)	1.13%
CCC1CCCN(C(=O)NCc2cccnc2-n2cccn2)C1 (stereo unspecified)	-0.734%
COc1c(C2CCCN2Cc2noc(C(C)C)n2)c(C)nn1C (stereo unspecified)	-8.93%
CCc1nc(CN2CCCC2c2c(C)nn(C)c2OC)no1 (stereo unspecified)	-6.07%
Cc1nc(C)n(CC2CCCN2Cc2nc3ccccc3s2)n1 (stereo unspecified)	-6.25%
CCn1ncc2c1CCCC2NCc1cccc2c1OCO2 (stereo unspecified)	-6.43%
Cc1ccc(C(=O)NC2CCN(Cc3cccc4c3OCCO4)CC2)s1	-4.8%
COCc1ccc(CNCc2c(C)nn(C)c2N(C)C)cc1	-16%
CC(NC(=O)CCOc1cccc(F)c1)c1nnc2n1CCC2 (stereo unspecified)	-14.1%
Cc1n[nH]c(C2CN(Cc3nnc(C4CC4)n3C)CCO2)n1 (stereo unspecified)	-16%

Compound	cytotoxicity at 10 µM
Cc1nn(C)c(C)c1C1CCCN1C(=O)CCNc1ncccn1 (stereo unspecified)	-7.37%
COc1ccc(C(N)c2cccc(S(C)(=O)=O)c2)cc1 (stereo unspecified)	4.69%
Cc1nc(CNC(C)c2ccc(OCC(=O)NC3CC3)cc2)cs1 (stereo unspecified)	-2.82%
Cc1nn(C)c(C)c1CNCc1ccnc(N2CCOCC2)c1	0.626%
Cc1nc2sccn2c1CN(CCCN(C)C)Cc1ccco1	-0.215%
CN(C)Cc1nc2c(o1)CN(S(=O)(=O)c1cccs1)C2	-112%
Cc1cnc(N2CC[C@@H](N3CCOCC3)[C@@H]2Cc2ccncc2)nc1	4.47%
Cc1ccc(CNC(c2ccccc2)c2nccn2C)cc1 (stereo unspecified)	-6.3%
CCCS(=O)(=O)N1CCO[C@H]2[C@H](OCc3ccccn3)CC[C@@H]21	-9%
CN1CCC(c2nc3ccc(-c4cccc(F)c4)cn3n2)CC1	10.4%
Cc1nc(CN2C[C@@H]3CN(C(=O)Cc4ccccn4)C[C@@H]3C2)cs1	-106%
Cc1ccc(CN2CCC3(CC2)CCN(C(=O)c2cccnc2)C3)o1	-93.3%
CNC(=O)[C@H]1C[C@@H]2CN(Cc3cccnc3OC)C[C@@H]2N1C(C)C	11.5%
Cc1cccc(CN2C(=O)CC[C@@H]3[C@H]2CCN3Cc2ccc(C)s2)n1	5.45%
CN(C)CCN1CCO[C@H]2CN(C(=O)N(C)C)C[C@H]21	0.657%
CC1c2ncc(COc3cccnc3)n2CCN1Cc1cnn(C)c1 (stereo unspecified)	-112%
CS(=O)(=O)N1CCC2(CN(C(=O)c3cccnc3)C2)C1	-13%
Cn1cc(CN2CCc3onc(C(=O)N4CCCC4)c3C2)cn1	-12.2%
COCC1N(C(=O)N2CCOCC2)C2CCC1(O)CC2 (stereo unspecified)	-0.791%
